The term IC50 denotes the concentration needed to halve the response being measured.

We go through 17 molecules from publication PMC11229888 (RSC Advances, 2024).

Test [1] concerns Hep G2. In words: MTT anti-proliferative assay, Hep G2. To be noted: Homo sapiens, HepG2, read-out: IC50 Hep G2. Type of test: cell-based. Put shortly:
(§1)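 Cells grown in RPMI-1640 with 10% FBS, 100 units per ml penicillin and 100 μg ml−1 streptomycin at 37 °C, 5% CO2. Seeded at 1.0 × 10^4 cells per well for 48 h, then exposed to a range of test compound concentrations for 24 h. MTT (5 mg ml−1) added for 4 h, formazan dissolved in DMSO, A570 read; viability as percent of untreated; IC50 derived.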
On the technique in general: Tetrazolium assays rely on reduction of a dye to a coloured formazan, in cell work by metabolically active cells.

In test [2] the test system is MCF-7. In words: MTT anti-proliferative assay, MCF-7. Type of test: cell-based. As to conditions: Homo sapiens, MCF7, read-out: IC50 MCF-7. A digest of the protocol:
as §1

Test [3] addresses VEGFR-2 (Homo sapiens, UniProt P35968). In words: biochemical. As to conditions: IC50 VEGFR-2, mean ± S.D. of three experiments.
Test [4] relates to VEGFR-1. To be noted: read-out: IC50 VEGFR-1; cited from earlier work.

Chain of VEGFR-2 (P35968 20-1356): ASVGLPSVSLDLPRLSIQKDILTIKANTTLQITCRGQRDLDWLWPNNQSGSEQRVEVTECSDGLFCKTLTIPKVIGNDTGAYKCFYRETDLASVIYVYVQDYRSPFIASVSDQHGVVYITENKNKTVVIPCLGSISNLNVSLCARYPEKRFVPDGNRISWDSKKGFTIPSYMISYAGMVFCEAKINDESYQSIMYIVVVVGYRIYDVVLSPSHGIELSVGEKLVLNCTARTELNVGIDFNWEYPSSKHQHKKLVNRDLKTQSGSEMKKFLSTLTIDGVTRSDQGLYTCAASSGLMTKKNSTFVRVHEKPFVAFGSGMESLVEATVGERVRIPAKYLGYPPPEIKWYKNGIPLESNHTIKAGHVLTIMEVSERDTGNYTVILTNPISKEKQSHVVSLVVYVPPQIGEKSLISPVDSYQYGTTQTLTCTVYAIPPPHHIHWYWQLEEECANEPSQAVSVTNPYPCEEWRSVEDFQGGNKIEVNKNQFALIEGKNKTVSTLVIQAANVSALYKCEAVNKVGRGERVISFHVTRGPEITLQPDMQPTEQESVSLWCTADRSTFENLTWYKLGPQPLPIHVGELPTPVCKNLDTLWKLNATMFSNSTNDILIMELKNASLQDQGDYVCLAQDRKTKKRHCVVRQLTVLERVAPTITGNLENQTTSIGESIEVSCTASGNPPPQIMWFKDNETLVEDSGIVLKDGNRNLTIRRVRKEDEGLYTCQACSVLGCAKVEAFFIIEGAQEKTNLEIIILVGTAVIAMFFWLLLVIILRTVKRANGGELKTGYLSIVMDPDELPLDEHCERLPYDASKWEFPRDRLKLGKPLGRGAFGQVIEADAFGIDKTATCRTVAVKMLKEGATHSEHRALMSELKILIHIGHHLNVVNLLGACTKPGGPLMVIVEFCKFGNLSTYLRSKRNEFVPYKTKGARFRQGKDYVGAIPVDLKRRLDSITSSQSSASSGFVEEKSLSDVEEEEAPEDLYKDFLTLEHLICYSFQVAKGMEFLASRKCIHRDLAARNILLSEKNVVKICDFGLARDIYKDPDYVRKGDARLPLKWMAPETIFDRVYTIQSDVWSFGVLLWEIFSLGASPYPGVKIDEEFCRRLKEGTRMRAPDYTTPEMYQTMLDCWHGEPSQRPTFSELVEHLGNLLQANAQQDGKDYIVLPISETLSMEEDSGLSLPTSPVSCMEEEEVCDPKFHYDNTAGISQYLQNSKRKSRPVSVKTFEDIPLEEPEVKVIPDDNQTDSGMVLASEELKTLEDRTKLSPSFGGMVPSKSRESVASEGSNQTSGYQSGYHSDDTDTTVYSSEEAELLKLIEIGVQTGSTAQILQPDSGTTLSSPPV

Take `CC(=NNC(=O)c1cccnc1)c1ccc(Nc2nnc(-c3ccc(Cl)cc3)c3ccccc23)cc1` [Compound 2f, N′-(1-[4-{(4-[4-Chlorophenyl]phthalazin-1-yl)amino}phenyl]ethylidene)nicotinohydrazide]: the IC50 amounted to 750 ± 10 nM in test [1] and 780 ± 10 nM in test [2].
On the same counts, the results for `CC(=NNC(=O)c1ccccc1O)c1ccc(Nc2nnc(-c3ccc(Cl)cc3)c3ccccc23)cc1` [Compound 2d, N′-(1-[4-{(4-[4-Chlorophenyl]phthalazin-1-yl)amino}phenyl]ethylidene)-2-hydroxybenzohydrazide] are 2180 ± 30 nM and 3710 ± 70 nM.
Take `CC(=NNC(=S)Nc1ccccc1)c1ccc(Nc2nnc(-c3ccc(Cl)cc3)c3ccccc23)cc1` [Compound 3b, 2-(1-[4-{(4-[4-Chlorophenyl]phthalazin-1-yl)amino}phenyl]ethylidene)-N-phenylhydrazine-1-carbothioamide]: the figures for the IC50 in test [1] and in test [2] were 1530 ± 60 nM and 870 ± 20 nM, respectively.
On the same counts, the results for `CC(=NNC(=O)c1ccccc1Cl)c1ccc(Nc2nnc(-c3ccc(Cl)cc3)c3ccccc23)cc1` [Compound 2c, 2-Chloro-N′-(1-[4-{(4-[4-chlorophenyl]phthalazin-1-yl)amino}phenyl]ethylidene)benzohydrazide] are 590 ± 10 nM and 1740 ± 10 nM.
As for `O=C(Nc1ccccc1)Nc1ccc(Oc2nnc(-c3ccc(Cl)cc3)c3ccccc23)cc1` [Compound 4a, 1-(4-[{4-(4-Chlorophenyl)phthalazin-1-yl}oxy]phenyl)-3-phenylurea], the half-maximal inhibitory concentration (IC50) in test [1] stood at 90 ± 10 nM; in test [2], 180 nM; in test [3], 196 ± 10 nM.
Turning to `S=C(Nc1ccccc1)Nc1ccc(Oc2nnc(-c3ccc(Cl)cc3)c3ccccc23)cc1` [Compound 4b, 1-(4-[{4-(4-Chlorophenyl)phthalazin-1-yl}oxy]phenyl)-3-phenylthiourea], the IC50 is 1630 ± 30 nM in test [1] and 1520 ± 10 nM in test [2].
Consider `Clc1ccc(Nc2nnc(Cc3ccncc3)c3ccccc23)cc1` [Vatalanib], for which the IC50 in test [4] is 380 nM.
For `O=C(Nc1ccc(Oc2nnc(-c3ccc(Cl)cc3)c3ccccc23)cc1)c1cccc([N+](=O)[O-])c1` [Compound 5c, N-(4-[{4-(4-Chlorophenyl)phthalazin-1-yl}oxy]phenyl)-3-nitrobenzamide], the figures for the IC50 in test [1] and in test [2] were 1370 ± 140 nM and 180 nM, respectively.
As for `CNC(=O)c1cc(Oc2ccc(NC(=O)Nc3ccc(Cl)c(C(F)(F)F)c3)cc2)ccn1` [Sorafenib, reference compound], the IC50 in test [1] was 30 ± 10 nM; in test [2], 50 ± 10 nM.
As for `CC(=NNC(N)=S)c1ccc(Nc2nnc(-c3ccc(Cl)cc3)c3ccccc23)cc1` [Compound 3a, 2-(1-[4-{(4-[4-Chlorophenyl]phthalazin-1-yl)amino}phenyl]ethylidene)hydrazine-1-carbothioamide], the IC50 in test [1] stood at 180 nM; in test [2] it was 180 nM; in test [3], 375 ± 10 nM.
On to `CC(=O)Nc1ccc(Oc2nnc(-c3ccc(Cl)cc3)c3ccccc23)cc1` [Compound 5a, N-(4-[{4-(4-Chlorophenyl)phthalazin-1-yl}oxy]phenyl)acetamide], for which the results for the IC50 in test [1], in test [2] and in test [3] were 260 nM, 180 nM and 548 ± 20 nM, respectively.
As to `CC(=NNC(=O)c1ccccc1Br)c1ccc(Nc2nnc(-c3ccc(Cl)cc3)c3ccccc23)cc1` [Compound 2b, 2-Bromo-N′-(1-[4-{(4-[4-chlorophenyl]phthalazin-1-yl)amino}phenyl]ethylidene)benzohydrazide], the half-inhibitory concentration (IC50) in test [1] was determined as 630 ± 10 nM; in test [2] it was 980 ± 10 nM.
Consider `CC(=NNC(=O)c1ccccc1)c1ccc(Nc2nnc(-c3ccc(Cl)cc3)c3ccccc23)cc1` [Compound 2a, N′-(1-[4-{(4-[4-Chlorophenyl]phthalazin-1-yl)amino}phenyl]ethylidene)benzohydrazide], for which the IC50 in test [1] was found to be 770 ± 10 nM; in test [2], 1550 ± 10 nM.
With `CC(=NNC(=O)c1ccncc1)c1ccc(Nc2nnc(-c3ccc(Cl)cc3)c3ccccc23)cc1` [Compound 2g, N′-(1-[4-{(4-[4-Chlorophenyl]phthalazin-1-yl)amino}phenyl]ethylidene)isonicotinohydrazide], the figures for the IC50 in test [1], in test [2] and in test [3] were 120 ± 10 nM, 150 nM and 148 ± 10 nM, respectively.
Regarding `CC(=NNC(=O)c1ccc(N)cc1)c1ccc(Nc2nnc(-c3ccc(Cl)cc3)c3ccccc23)cc1` [Compound 2e, 4-Amino-N′-(1-[4-{(4-[4-chlorophenyl]phthalazin-1-yl)amino}phenyl]ethylidene)benzohydrazide], the concentration for half-maximal inhibition (IC50) in test [1] stood at 1190 ± 40 nM; in test [2], 710 ± 20 nM.
The like results for `O=C(C=Cc1ccccc1)Nc1ccc(Oc2nnc(-c3ccc(Cl)cc3)c3ccccc23)cc1` [Compound 5d, N-(4-[{4-(4-Chlorophenyl)phthalazin-1-yl}oxy]phenyl)cinnamamide] were, in that order, 1260 ± 30 nM and 1120 ± 20 nM.
In the case of `O=C(Nc1ccc(Oc2nnc(-c3ccc(Cl)cc3)c3ccccc23)cc1)c1ccccc1` [Compound 5b, N-(4-[{4-(4-Chlorophenyl)phthalazin-1-yl}oxy]phenyl)benzamide], the IC50 in test [1] came to 220 nM; in test [2] it was 150 nM; in test [3], 331 ± 10 nM.
